Screening data deposited in PubChem by The Scripps Research Institute Molecular Screening Center.
RORa inhibitor – inhibitors of orphan receptor RORA, primary screen, cell-based, luminescence. CHO-K1 Gal4-RORA LBD luciferase reporter. inhibition, % at 10 µM. actives 0.43% (n = 65,000). AID 561, 2006;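 active = inhibition above the mean of all tested compounds plus 3 SD, cut at about 52% in these data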
Target sequence (P35398 whole entry, looked up, the tested form may be a part): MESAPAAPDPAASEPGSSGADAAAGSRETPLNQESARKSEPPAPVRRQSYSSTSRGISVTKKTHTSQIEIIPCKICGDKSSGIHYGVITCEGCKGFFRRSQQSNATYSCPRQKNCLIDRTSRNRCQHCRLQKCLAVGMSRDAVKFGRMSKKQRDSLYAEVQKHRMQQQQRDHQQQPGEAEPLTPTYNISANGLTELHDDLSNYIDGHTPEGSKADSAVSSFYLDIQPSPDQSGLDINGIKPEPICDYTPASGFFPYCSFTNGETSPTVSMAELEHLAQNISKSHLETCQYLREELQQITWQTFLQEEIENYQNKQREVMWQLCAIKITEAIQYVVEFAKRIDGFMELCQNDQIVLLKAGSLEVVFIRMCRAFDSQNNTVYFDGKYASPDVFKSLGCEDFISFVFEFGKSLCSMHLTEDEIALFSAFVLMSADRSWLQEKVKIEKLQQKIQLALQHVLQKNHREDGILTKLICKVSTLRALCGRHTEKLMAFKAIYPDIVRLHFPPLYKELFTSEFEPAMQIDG
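Material: transiently transfected CHO-K1 cells, Gal4-DBD/human RORA-LBD fusion plus 5xGal4-luciferase reporter; doses: single concentration per compound, 10 µM final; incubation: 20 h at 37 °C; detection: luminescence from basal luciferase reporter expression; read-out: % inhibition of basal luciferase versus +RORA/-RORA DMSO controls; replication: tested once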
A number is an active result; i = inactive. Shown is part of a subset that was picked to be rich in hits.

SMILES	RORa inhibitor
C(=N\n1cnnc1)/c1cccc(Oc2ccccc2)c1	i
CCc1ccccc1NC(=O)COC(=O)C1CC(=O)N(c2ccc(F)cc2)C1 (stereo not given)	i
CCOC(=O)N1CCC(NC(=O)Cn2ncn3c(cc4sc(CC)cc43)c2=O)CC1	i
COc1cc(NS(=O)(=O)c2ccc(C)cc2)c2ncccc2c1	85
CCOC(=O)c1c(C)nc(-c2ccccc2)nc1N	i
CC(=O)CC1OC(=O)C(Br)=C1NCc1ccccc1 (stereo not given)	63
CCOC(=O)COc1ccc2c(c1)C(=O)CC(C)(C)O2	i
CC1=CC(C)=Nc2ccc(C)cc2N1	i
O=C(NCc1cccnc1)C1CCN(S(=O)(=O)N2CCOCC2)CC1	i
CC1(C)CC(=O)C(/C=N/c2ncccc2C(=O)O)=C(O)C1	i
CC1CCN(c2nc3c(c(=O)n(C)c(=O)n3C)n2Cc2ccccc2)CC1	i
COCCCNC(=O)C1CCN(c2nc(C)cc(C)n2)CC1	i
Cc1ccc(S(=O)(=O)Nc2cccc3ncccc23)s1	80
COc1ccc(-c2cc(=O)n(-c3nc4ccccc4[nH]3)[nH]2)cc1	i
COc1ccc(CCNC(=O)C2CCCN(S(C)(=O)=O)C2)cc1OC (stereo not given)	i
CCOc1cc(C(=O)CSc2nnc(CNc3ccc(Cl)cc3)o2)ccc1NC(=O)CC	54
CSc1cccc(NS(=O)(=O)c2cccc3nsnc23)c1	i
COc1ccc2cc(C3(C)NC(=O)N(CC(=O)NCc4ccco4)C3=O)ccc2c1 (stereo not given)	i
CC(=O)c1ccc(NC(=O)CSc2nnc(Cn3c(=O)sc4ccccc43)n2C)cc1	i
COCCNS(=O)(=O)c1cccc2cccnc12	i
COc1ccc(-c2nc(C#N)c(NCCc3ccccc3)o2)cc1OC	i
CCCS(=O)(=O)c1nnnn1-c1cccc(OC)c1	82.4
CCn1c(=O)cc(NC2=NCC(C)CN2c2cccc(Cl)c2)n(C)c1=O (stereo not given)	i
Cc1csc(NC(=O)Nc2cccc(Cl)c2)n1	i
O=C(Nc1ccc(-c2nc3ccccc3o2)cc1)c1ccc2c(c1)OCO2	i
SMILES	RORa inhibitor
Cc1ccc(-c2nc(CS(=O)(=O)CC(=O)N3CC(C)CC(C)C3)c(C)o2)cc1 (stereo not given)	i
CCOC(=O)c1cnn(-c2ccccn2)c1N	i
CCn1c2ccccc2c2cc(NC(=O)CSc3nnnn3-c3ccccc3)ccc21	63
CCOC(=O)C1=C(C)N(c2ccccc2)C(=O)C1CC(=O)O (stereo not given)	i
c1ccc(CN2CCN(c3nc(-c4ccccc4)nc(-n4ccnc4)n3)CC2)cc1	i
COc1ccc(CCNC(=O)C2CCCN(C(=O)N(C)C)C2)c(OC)c1 (stereo not given)	i
CCCn1c(N)c(Sc2ccc(Cl)cc2)c(=O)n(CCC)c1=O	i
Cc1ccc(-c2nsc3c(N4CCC(C(N)=O)CC4)ncnc23)cc1	57
OC1CCCCC1Sc1nc2ccccc2s1 (stereo not given)	i
O=C(c1ccco1)N(Cc1cccs1)C1CCS(=O)(=O)C1 (stereo not given)	i
CNc1sc(C(=O)c2cccs2)c(N)c1-c1nc2ccccc2s1	i
CNc1oc(-c2ccc(Cl)cc2)nc1C#N	i
Cc1cccc(C(=O)NC2CCN(CC(=O)N3CCOCC3)CC2)c1	i
O=C(NC1CCCc2ccccc21)C1CCN(c2c(N3CCCC3)c(=O)c2=O)CC1 (stereo not given)	i
Cc1cccc(-n2ncc3c(N(C)C4CCCCC4)ncnc32)c1	73
COc1ccccc1CNC(=O)C1COc2ccccc2O1 (stereo not given)	i
Cc1ccc(S(=O)(=O)N(CC(=O)N2CCCC2)C2CCCCC2)cc1	i
CCCn1nnc(NC(=O)c2cc3ccccc3o2)n1	i
COc1ccc2nc(NC(=O)c3cccc(OCc4c(C)noc4C)c3)sc2c1	i
CCOC(=O)c1[nH]c(C)c(C(=O)Nc2ccccc2C)c1C	i
Cc1cc(/C=N/n2cnnc2)c(C)n1-c1ccc(OCc2ccccc2F)cc1	62
COc1cccc(NC(=O)Cc2nnc(SCC(=O)c3ccccc3)n2C)c1	i
O=S(=O)(NC1CCCCCC1)c1cccc2cccnc12	i
Cc1ccnc(N2CCN(c3c4c(c(C#N)c5nc6ccccc6n35)CCC4)CC2)c1	i
CCOC(=O)C1CCN(C(=O)CNS(=O)(=O)c2ccc(Br)s2)CC1	i
SMILES	RORa inhibitor
Cc1ccc(CS(=O)(=O)CCC(=O)NCCCN2CCCC2=O)cc1	i
CC(=O)c1ccc(N2CCN(c3ccc(C(F)(F)F)cn3)CC2)cc1	54
O=C(CSc1cccc2cccnc12)N1CCCC1	i
COc1cc(CC(NC(C)=O)C(=O)NC2CCN(c3nc(C)cc(C)c3C#N)CC2)cc(OC)c1 (stereo not given)	74.7
c1ccc2nc(-c3nc4ccccc4[nH]3)ccc2c1	66
CC(=O)c1cc2c(cc1NC(=O)CN1CCN(c3cccc(C(F)(F)F)c3)CC1)OCO2	i
NC(=O)CS(=O)(=O)c1nc2ccccc2n1Cc1ccccc1F	i
C=CCC1CCCCC12NC(=O)NC2=O (stereo not given)	i
CS(=O)(=O)c1nc(-c2cccs2)cc(C(F)(F)F)n1	78
COc1ccccc1N1CCN(c2ncnc3c2oc2ccccc23)CC1	i
O=C(CN(CCO)c1ccccc1)NC12CC3CC(CC(C3)C1)C2	i
Cc1nn(CC(=O)Nc2nnc(CC(=O)N3CCCC3)s2)c(=O)c2ccccc12	i
O=S(=O)(c1ccc2c(c1)C(=NO)c1cc(S(=O)(=O)N3CCCCC3)ccc1-2)N1CCCCC1	66
O=C(Nc1ccc2c(c1)OCO2)c1cnn2cccnc12	i
COC(=O)c1cc(-c2ccccc2)n(CC(=O)O)c1C	i
Cc1cc(C)cc(-n2cc3c(=O)n(C)c(=O)n(C)c3c2)c1	i
CCOC(=O)c1[nH]c(C)c(C(=O)Nc2cccc(Cl)c2C)c1C	i
Cn1c(-n2c(CCN3C(=O)c4ccccc4C3=O)nc3ccccc3c2=O)nc2ccccc21	i
COc1ccccc1C1/C(=C(/O)c2ccc(Cl)cc2)C(=O)C(=O)N1CCN1CCOCC1 (stereo not given)	i
O=S(=O)(NCc1ccncc1)c1ccc(Br)s1	65
CCOc1ccc(-c2cc(C(=O)NCCCN3CCN(CC)CC3)c3ccccc3n2)cc1	i
CS(=O)(=O)c1ccc2nc(NC(=O)c3ccco3)sc2c1	i
CCCCOCCCNC(=O)c1c(-c2ccccc2)noc1C	i
COc1ccc(Oc2ccc(S(=O)(=O)N3CCCCC3)cc2S(=O)(=O)N2CCCCC2)cc1	i
Cc1ccc2nc(NC3=NCN(CCN4CCOCC4)CN3)nc(C)c2c1	i
SMILES	RORa inhibitor
COc1ccc(-c2nnc(SCC(=O)Nc3ncc(C)s3)n2-c2ccccc2)cc1OC	i
Cn1c(CCNC(=O)c2ccccc2F)nnc1SCc1nc2ccccc2c(=O)[nH]1	i
CC(=O)Nc1nc2ccc(-c3nc4ccccc4o3)cc2s1	i
COc1ccc(CCC(=O)Nc2ccc3c(c2)OCCO3)cc1	i
C=CCOc1nc2c(c(=O)n(C)c(=O)n2C)n1Cc1ccc(Cl)cc1	58
Cc1cc(C)cc(Nc2ccc(C(=O)O)cc2N)c1	71
O=C(c1ccc(-c2nnc(-c3ccccc3)o2)cc1)N1CCCCCC1	i
CNc1nc2c(c(=O)[nH]c(=O)n2C)n1CCOC	i
Cc1cccc(N2CC(C(=O)Nc3ccc4c(c3)OCO4)CC2=O)c1C (stereo not given)	i
CSCC[C@H](NC(=O)OC(C)(C)C)C(=O)N1CCC(C(=O)N[C@H](C(=O)O)C(C)C)CC1	i
CCOc1ccc(C(=O)Nc2ccc(Cl)cn2)cc1Cl	i
O=C(O)c1cccc(N2CCCC2)c1	i
Cn1ccnc1-c1nc2ccccc2[nH]c1=O	i
Cc1cccc(-n2ncc3c(NCc4ccccc4)ncnc32)c1	i
